Measured values from ChEMBL document CHEMBL5608183, “Synthesis and evaluation of 3,4,5-trisubstituted triazoles as G protein-biased kappa opioid receptor agonists” (Eur J Med Chem, 2024).
The source made the active and inactive calls. The rule behind the calls is not given here.

Tests used:
[1] = Metabolic stability in mouse liver microsome assessed as half life at 1 uM by LC-MS/MS analysis; assay type: ADME; details: liver microsomes
How it was run: (§1)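 Hepatic microsomes (1 mg/mL) were incubated with 1 μM compound at 37 °C with continuous shaking. Reactions were quenched with acetonitrile at 5-min intervals over 1 h and filtered. Half-life was determined by LC-MS/MS.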

[2] = target: T1, Kappa-type opioid receptor (Homo sapiens, UniProt P41145); experiment: Agonist activity at human kappa opioid receptor tranfected in U2OS cells co-transfected with arrestin2-EFC assessed as induction of beta arrestin2 recruitment incubated for 90 mins by Synergy HT luminometer; assay type: functional, cell-based
T1 sequence (P41145 whole entry, the tested form may be a part): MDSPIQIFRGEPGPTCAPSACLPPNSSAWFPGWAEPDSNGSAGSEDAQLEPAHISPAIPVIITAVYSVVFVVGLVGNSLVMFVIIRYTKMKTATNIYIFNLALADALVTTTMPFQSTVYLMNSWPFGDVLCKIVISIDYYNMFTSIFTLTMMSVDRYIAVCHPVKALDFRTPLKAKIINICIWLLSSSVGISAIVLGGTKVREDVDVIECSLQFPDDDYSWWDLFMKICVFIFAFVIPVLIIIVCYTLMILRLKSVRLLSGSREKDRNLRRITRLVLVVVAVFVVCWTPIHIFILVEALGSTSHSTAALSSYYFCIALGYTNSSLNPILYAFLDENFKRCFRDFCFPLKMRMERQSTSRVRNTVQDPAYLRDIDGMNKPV
How it was run: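 PathHunter enzyme-fragment complementation in U2OS cells stably expressing hKOR and βarrestin2, grown in MEM with 10% FBS, geneticin and hygromycin B, run per manufacturer's protocol. Concentration–response curves were fit by three-parameter nonlinear regression, normalized to vehicle and to maximal stimulation by the reference agonist U69,593 on the same plate. 2–4 replicates per experiment; n ≥ 3 independent experiments; 95% CI.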

[3] = Metabolic stability in human liver microsome assessed as half life at 1 uM by LC-MS/MS analysis; assay type: ADME, microsomes; details: for half-life at 1 µM: liver microsomes; for t1/2: microsomes, 1 µM; how it was run: as §1
[4] = target: T1, Kappa-type opioid receptor; experiment: Agonist activity at recombinant human kappa opioid receptor extracted from CHO cell membrane assessed as induction of [35S]GTPgammaS binding incubated for 1 hr by TopCount NXT Microplate Scintillation and Luminescence Counter analysis; assay type: functional, cell membranes
[5] = target: T1, Kappa-type opioid receptor; experiment: Agonist activity at human kappa opioid receptor tranfected in U2OS cells co-transfected with arrestin2-EFC assessed as induction of beta arrestin2 recruitment by measuring maximum efficacy incubated for 90 mins by Synergy HT luminometer relative to […]; assay type: functional, cell-based
How it was run: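 PathHunter enzyme-fragment complementation in U2OS cells stably expressing hKOR and βarrestin2, grown in MEM with 10% FBS, geneticin and hygromycin B, run per manufacturer's protocol. Concentration–response curves were fit by three-parameter nonlinear regression, normalized to vehicle and to maximal stimulation by the reference agonist U69,593 on the same plate.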

[6] = target: T1, Kappa-type opioid receptor; experiment: Agonist activity at recombinant human kappa opioid receptor extracted from CHO cell membrane assessed as induction of [35S]GTPgammaS binding by measuring maximum efficacy at 10 uM incubated for 1 hr by TopCount NXT Microplate Scintillation and Luminescence Counter analysis relative to U69,593; assay type: functional, cell membranes
[7] = target: Mu-type opioid receptor (Homo sapiens) (UniProt P35372); experiment: Binding affinity to Mu opioid receptor (unknown origin) assessed as inhibition of [3H]-D-Ala2,N-MePhe4,Gly-ol-enkephalin binding at 10 uM by radioligand binding assay relative to control
Sequence of Mu-type opioid receptor (Homo sapiens) (P35372 whole entry): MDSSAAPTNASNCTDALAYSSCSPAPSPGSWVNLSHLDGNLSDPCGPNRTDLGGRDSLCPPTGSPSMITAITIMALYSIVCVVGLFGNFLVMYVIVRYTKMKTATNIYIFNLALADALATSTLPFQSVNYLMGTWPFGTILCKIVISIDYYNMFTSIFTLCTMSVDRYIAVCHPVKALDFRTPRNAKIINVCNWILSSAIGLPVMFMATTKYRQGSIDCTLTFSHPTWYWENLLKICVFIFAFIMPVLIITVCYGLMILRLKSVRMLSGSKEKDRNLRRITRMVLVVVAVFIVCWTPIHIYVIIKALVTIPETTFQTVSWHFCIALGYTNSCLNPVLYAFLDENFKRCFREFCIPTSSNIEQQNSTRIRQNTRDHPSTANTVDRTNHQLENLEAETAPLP

[8] = target: Delta-type opioid receptor (Homo sapiens) (UniProt P41143); experiment: Binding affinity to delta opioid receptor (unknown origin) assessed as inhibition of [3H]-D-Ala2,D-Leu5-enkephalin binding at 10 uM by radioligand binding assay relative to control
Sequence of Delta-type opioid receptor (Homo sapiens) (P41143 whole entry): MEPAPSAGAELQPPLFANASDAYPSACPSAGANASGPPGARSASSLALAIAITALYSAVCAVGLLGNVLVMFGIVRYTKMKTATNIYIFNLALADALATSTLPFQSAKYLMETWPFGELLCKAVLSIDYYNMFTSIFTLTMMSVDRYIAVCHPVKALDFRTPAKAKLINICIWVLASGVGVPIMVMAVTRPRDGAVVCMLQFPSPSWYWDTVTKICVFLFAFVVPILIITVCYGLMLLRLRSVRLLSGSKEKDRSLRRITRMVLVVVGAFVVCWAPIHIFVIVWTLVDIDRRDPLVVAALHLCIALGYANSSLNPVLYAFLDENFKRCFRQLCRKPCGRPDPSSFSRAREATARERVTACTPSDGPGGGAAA

[9] = target: T1, Kappa-type opioid receptor; experiment: Displacement of [3H]-[…] from kappa opioid receptor (unknown origin) assessed as inhibition constant by radioligand binding assay
[10] = target: T1, Kappa-type opioid receptor; experiment: Binding affinity to kappa opioid receptor (unknown origin) assessed as inhibition of [3H]-[…] binding at 10 uM by radioligand binding assay relative to control; details: filed as agonist

Row | Compound | half-life at 1 µM [1] [min] | EC50 [2] [nM] | half-life at 1 µM [3] [min] | EC50 [4] [nM] | Emax ([5]; filed as agonist) [%] | Emax ([6]; filed as agonist) [%] | further results
1 | Clc1ccc(CCc2nnc(-c3ccccn3)n2Cc2cccs2)cc1Cl | 1.2 | 319 | 1.5 | 5 |  |  | 
2 | Cc1ccc(CCc2nnc(-c3ncccc3C)n2Cc2cccs2)cc1C(F)(F)F |  | 1610 |  | 13 | 118 |  | 
3 | Cc1ccc(CCc2nnc(-c3cccc4ccccc34)n2Cc2cccs2)cc1C(F)(F)F |  |  |  | 429 |  |  | 
4 | FC(Cc1ccccc1)c1nnc(-c2ccccn2)n1Cc1ccco1 (stereo not given) | 1.9 |  | 9.1 |  |  |  | 
5 | FC(F)(F)c1ccccc1CCc1nnc(-c2ccccn2)n1Cc1cccs1 |  |  |  | 429 |  |  | 
6 | Clc1ccc(CCc2nnc(-c3ccccn3)n2Cc2cccs2)c(Cl)c1 | 2.6 | 5160 | 2.1 | 32 | 154 | 91 | 
7 | c1ccc(CCc2nnc(-c3ccccn3)n2Cc2cccs2)cc1 | 1.6 |  | 5.5 | 926 |  | 76 | 
8 | Cc1ccc(CCc2nnc(-c3ccccn3)n2Cc2nccs2)cc1C(F)(F)F |  | 1290 |  | 34 | 95 | 64 | 
9 | c1ccc(-c2nnc(CCc3ccc4ccccc4c3)n2Cc2cccs2)nc1 |  | 896 |  | 12 |  |  | 
10 | Cc1ccc(CCc2nnc(-c3ccncn3)n2Cc2cccs2)cc1C(F)(F)F |  |  |  | 991 |  |  | 
11 | Cc1ccc(CCc2nnc(-c3ccccc3)n2Cc2cccs2)cc1C(F)(F)F | 0.9 |  | 1.8 | 406 |  |  | 
12 | Cc1ccc(CCc2nnc(-c3ccccn3)n2Cc2ccccc2)cc1C(F)(F)F | 1.3 | 6740 | 0.9 | 83 | 183 |  | 
13 | Cc1ccc(CCc2nnc(-c3ccccn3)n2Cc2ccco2)cc1C(F)(F)F | 0.8 | 803 |  | 21 |  | 90 | t1/2 [3]: 0.9 min
14 | OC(Cc1ccccc1)c1nnc(-c2ccccn2)n1Cc1ccco1 (stereo not given) | 2.5 |  | 17.4 |  |  |  | Emax [6]: 20%
15 | OC(Cc1nnc(-c2ccccn2)n1Cc1cccs1)c1ccccc1 (stereo not given) | 2.6 |  | 20.7 |  |  |  | Emax [6]: 17%
16 | Cc1ccc(CCc2nnc(-c3ccc4ccccc4n3)n2Cc2cccs2)cc1C(F)(F)F |  |  |  | 872 |  |  | 
17 | Cc1ccc(CCc2nnc(-c3ccccn3)n2-c2ccccc2)cc1C(F)(F)F | 1 |  | 1.6 |  |  |  | Activity [4]: inactive
18 | COc1ccc(CCc2nnc(-c3ccccn3)n2Cc2cccs2)cc1 |  |  |  | 122 |  |  | 
19 | FC(Cc1nnc(-c2ccccn2)n1Cc1cccs1)c1ccccc1 (stereo not given) | 0.9 |  | 7.2 |  |  | 82 | 
20 | Cc1ccc(CSc2nnc(-c3ccccn3)n2Cc2ccco2)cc1C(F)(F)F |  |  |  |  |  |  | t1/2 [3]: 1.1 min
21 | Brc1ccccc1CCc1nnc(-c2ccccn2)n1Cc1cccs1 |  |  |  | 358 |  | 84 | 

Row | Compound | half-life at 1 µM [1] [min] | EC50 [2] [nM] | half-life at 1 µM [3] [min] | EC50 [4] [nM] | Emax ([5]; filed as agonist) [%] | Emax ([6]; filed as agonist) [%] | further results
22 | Cc1ccc(CCc2nnc(-c3nccn3C)n2Cc2cccs2)cc1C(F)(F)F | 1.5 | 1020 | 3.1 | 34 | 132 | 91 | 
23 | Fc1ccc(CCc2nnc(-c3ccccn3)n2Cc2cccs2)cc1 |  | 2640 |  | 284 | 97 | 90 | 
24 | Cc1ccc(CCc2nnc(-c3ccccn3)n2Cc2ccncc2)cc1C(F)(F)F |  |  |  |  |  |  | Activity [4]: inactive
25 | O=C(Cc1ccccc1)c1nnc(-c2ccccn2)n1Cc1ccco1 | 1.2 |  | 8.1 |  |  |  | Emax [6]: 4%
26 | Brc1cccc(CCc2nnc(-c3ccccn3)n2Cc2cccs2)c1 |  | 5610 |  | 51 | 118 | 89 | 
27 | Clc1ccc(CCc2nnc(-c3ccccn3)n2Cc2cccs2)cc1 | 3.3 | 2870 | 3.3 | 33 | 137 | 86 | 
28 | Cc1ccc(/C=C/c2nnc(-c3ccccn3)n2Cc2ccco2)cc1C(F)(F)F | 32.2 |  |  | 1170 |  | 89 | t1/2 [3]: 18 min
29 | Cc1ccc(CCc2nnc(-c3ccccn3)n2CC2CC2)cc1C(F)(F)F |  | 6220 |  | 213 |  |  | 
30 | Cc1ccc(CCc2nnc(-c3ccccn3)n2Cc2ccccn2)cc1C(F)(F)F |  | 8120 |  | 175 | 127 | 84 | 
31 | c1ccc(-c2nnc(-c3ccccn3)n2Cc2cccs2)cc1 | 1 |  | 69.7 |  |  |  | 
32 | Brc1ccc(CCc2nnc(-c3ccccn3)n2Cc2cccs2)cc1 |  | 723 |  | 20 | 93 | 92 | 
33 | Cc1ccc(/C=C/c2nnc(-c3nccn3C)n2Cc2nccs2)cc1C(F)(F)F |  | 2190 |  |  |  | 309 | Emax [5]: 36%
34 | Cc1ccc(CCc2nnc(-c3ncccn3)n2Cc2cccs2)cc1C(F)(F)F |  | 2220 |  | 57 | 150 |  | 
35 | Cc1ccc(CCc2nnc(-c3ccccn3)n2Cc2cccnc2)cc1C(F)(F)F | 1.6 | 421 | 1.7 | 55 | 119 | 87 | 
36 | Cc1ccc(/C=C/c2nnc(-c3nccn3C)n2Cc2cccs2)cc1C(F)(F)F |  |  |  | 787 |  |  | 
37 | Cc1ccc(/C=C/c2nnc(-c3ccccn3)n2Cc2cccs2)cc1C(F)(F)F | 30.2 |  | 22 | 496 |  | 79 | 
38 | c1ccc(-c2nnc(CCc3cccc4ccccc34)n2Cc2cccs2)nc1 |  |  |  | 184 |  |  | 
39 | Cc1ccc(CCc2nnc(-c3ccc4ccccc4c3)n2Cc2cccs2)cc1C(F)(F)F |  |  |  | 2960 |  |  | 
40 | Cc1ccc(/C=C/c2nnc(-c3ccccn3)n2Cc2nccs2)cc1C(F)(F)F |  |  |  | 1130 |  | 83 | 
41 | Cc1ccc(CCc2nnc(-c3ccccn3)n2Cc2cccs2)cc1C(F)(F)F | 1.5 | 594 | 1.4 | 11 | 102 |  | inhibition [7]: 30.9%; inhibition [8]: 30.7%; Ki [9]: 5.8 nM; inhibition [10]: 99.7%
42 | Cc1ccc(CCc2nnc(-c3cccnc3)n2Cc2cccs2)cc1C(F)(F)F |  |  |  | 1880 |  | 85 | 
